Assay results: ChEMBL document CHEMBL3758146, “Synthesis and biological evaluation of quinazolin-4(3H)-one derivatives bearing dithiocarbamate side chain at C2-position as potential antitumor agents” (Eur J Med Chem, 2016)
pIC50: −log10 of the molar value. Activity calls are given as the source filed them. The calls are words filed in the database; no cut-off is given here.

Columns and labels:
[1] = Antiproliferative activity against human HCT116 cells after 72 hrs by MTS assay; format: functional, cell-based; conditions: HCT-116, 72 h
Outline: (§1)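 MTS (CellTiter 96 AQueous One) read-out after 72 h exposure; compounds first screened at 50 µM, with ≥50% inhibition versus vehicle-treated cells counted as active. Actives were then tested at various concentrations to give IC50 (concentration causing 50% proliferation inhibition). Triplicate wells, three independent experiments, mean ± SD. 5-FU as positive control.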

HT-29 [2] = experiment: Antiproliferative activity against human HT-29 cells after 72 hrs by MTS assay; format: functional, cell-based; conditions: HT-29, 72 h; outline: as §1
MCF7 [3] = experiment: Antiproliferative activity against human MCF7 cells after 72 hrs by MTS assay; format: functional, cell-based; conditions: MCF7, 72 h; outline: as §1
HeLa = experiment: Antiproliferative activity against human HeLa cells after 72 hrs by MTS assay; format: functional, cell-based; outline: as §1
A549 = experiment: Antiproliferative activity against human A549 cells after 72 hrs by MTS assay; format: functional, cell-based; conditions: A549, 72 h; outline: as §1
HT-29 [4] = experiment: Induction of spindle assembly checkpoint in human HT-29 cells assessed as mitotic index after 16 hrs by immunostaining assay (reference value: 2.87 +/- 0.82); format: functional
HT-29 [5] = experiment: Induction of spindle assembly checkpoint in human HT-29 cells assessed as mitotic index after 8 hrs by immunostaining assay (reference value: 2.81 +/- 0.82); format: functional
HT-29 [6] = experiment: Induction of spindle assembly checkpoint in human HT-29 cells assessed as mitotic index after 4 hrs by immunostaining assay (reference value: 3.13 +/- 1.01); format: functional
HT-29 [7] = experiment: Induction of spindle assembly checkpoint in human HT-29 cells assessed as mitotic index after 2 hrs by immunostaining assay (reference value: 2.47 +/- 0.71); format: functional
HT-29 [8] = experiment: Induction of DNA damage in human HT-29 cells assessed as increase in gamma-H2AX protein level at 2 uM after 1 to 2 hrs by Western blot analysis; format: functional, cell-based
Outline: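 HT29 cells treated 1 or 2 h, DMSO as diluent control. Total lysates immunoblotted for γ-H2AX (15 kDa), with β-actin (42 kDa) as loading reference; both probed on separate sections of one membrane.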

HT-29 [9] = experiment: Induction of DNA damage in human HT-29 cells assessed as gamma-H2AX foci formation at 2 uM after 1 to 2 hrs by DAPI staining based indirect immunofluorescence assay; format: functional, cell-based
Outline: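 HT29 cells exposed 1 or 2 h, DMSO as diluent control. After fixation, cells immunostained with mouse monoclonal anti-γ-H2AX (clone JBW301, 1:1500) and DNA counterstained with DAPI. γ-H2AX foci scored by indirect immunofluorescence.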

Tubulin (Sus scrofa) [10] = biological target: T1, Tubulin (Sus scrofa) (UniProt P02554+P02550); experiment: Induction of porcine neuronal tubulin polymerization at 10 uM after 60 mins by spectrometric analysis; format: protein assay
Outline: (§2)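 Cell-free tubulin polymerization run by a commercial kit protocol; assembly followed as rise in absorbance at 340 nm over 60 min at 37 °C, with Taxol as reference.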

HT-29 [11] = experiment: Cell cycle arrest in human HT-29 cells assessed as accumulation at G2/M phase at IC50 after 24 hrs by propidium iodide staining based FACS analysis (reference value: 16.7 +/- 1.55%); format: functional
HT-29 [12] = experiment: Cell cycle arrest in human HT-29 cells assessed as accumulation at S phase at IC50 after 24 hrs by propidium iodide staining based FACS analysis (reference value: 33.05 +/- 2.22%); format: functional
HT-29 [13] = experiment: Upregulation of phosphorylated BubR1 level in human HT-29 cells after 16 hrs by immuno-blot analysis; format: functional, cell-based
HT-29 [14] = experiment: Induction of DNA damage in human HT-29 cells assessed as gamma-H2AX foci formation after 1 to 2 hrs by DAPI staining based indirect immunofluorescence assay; format: functional, cell-based
Outline: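 HT29 cells treated 1 or 2 h alongside CPT (2 µM) and DMSO diluent, fixed, immunostained with mouse monoclonal anti-γ-H2AX (clone JBW301, 1:1500) and counterstained with DAPI for DNA; γ-H2AX foci scored by indirect immunofluorescence.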

HT-29 [15] = experiment: Induction of DNA damage in human HT-29 cells assessed as increase in gamma-H2AX protein level after 1 to 2 hrs by Western blot analysis; format: functional, cell-based
Outline: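 Total lysates of HT29 cells treated 1 or 2 h, with CPT (2 µM) and DMSO diluent as comparators, immunoblotted for γ-H2AX (15 kDa), with β-actin (42 kDa) as loading control probed on a separate section of the same membrane.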

Tubulin (Sus scrofa) [16] = biological target: T1, Tubulin (Sus scrofa); experiment: Induction of porcine neuronal tubulin polymerization at 15 uM after 60 mins by spectrometric analysis; format: protein assay; outline: as §2
HT-29 [17] = experiment: Cell cycle arrest in human HT-29 cells assessed as accumulation at G0/G1 phase at IC50 after 24 hrs by propidium iodide staining based FACS analysis (reference value: 50.25 +/- 1.19%); format: functional
HT-29 [18] = experiment: Cell cycle arrest in human HT-29 cells assessed as accumulation at G0/G1 phase at 0.18 uM after 24 hrs by propidium iodide staining based FACS analysis (reference value: 50.25 +/- 1.19%); format: functional
HT-29 [19] = experiment: Cell cycle arrest in human HT-29 cells assessed as accumulation at S phase at 0.18 uM after 24 hrs by propidium iodide staining based FACS analysis (reference value: 33.05 +/- 2.22%); format: functional
HT-29 [20] = experiment: Cell cycle arrest in human HT-29 cells assessed as accumulation at G2/M phase at 0.18 uM after 24 hrs by propidium iodide staining based FACS analysis (reference value: 16.7 +/- 1.55%); format: functional
CA46 = experiment: Cytotoxicity against human CA46 cells assessed as growth inhibition after 24 hrs by coulter counter analysis; format: functional, cell-based; conditions: CA46, 24 h
MCF7 [21] = experiment: Cytotoxicity against human MCF7 cells assessed as growth inhibition after 48 hrs by sulforhodamine B assay; format: functional, cell-based; conditions: MCF7, 48 h

T1 sequence (P02550 whole entry, looked up): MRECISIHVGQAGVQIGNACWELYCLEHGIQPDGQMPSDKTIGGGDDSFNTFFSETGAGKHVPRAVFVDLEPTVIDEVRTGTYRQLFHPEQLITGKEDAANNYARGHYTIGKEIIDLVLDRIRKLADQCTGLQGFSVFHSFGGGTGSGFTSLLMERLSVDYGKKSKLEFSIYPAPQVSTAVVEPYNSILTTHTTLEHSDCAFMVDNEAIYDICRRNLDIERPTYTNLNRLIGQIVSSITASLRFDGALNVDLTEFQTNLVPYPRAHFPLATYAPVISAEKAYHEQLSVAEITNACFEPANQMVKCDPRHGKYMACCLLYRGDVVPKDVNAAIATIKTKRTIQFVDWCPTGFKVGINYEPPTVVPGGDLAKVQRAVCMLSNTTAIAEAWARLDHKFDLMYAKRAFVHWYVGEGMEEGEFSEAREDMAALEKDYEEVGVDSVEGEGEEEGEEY
T1 sequence (P02554 whole entry, looked up): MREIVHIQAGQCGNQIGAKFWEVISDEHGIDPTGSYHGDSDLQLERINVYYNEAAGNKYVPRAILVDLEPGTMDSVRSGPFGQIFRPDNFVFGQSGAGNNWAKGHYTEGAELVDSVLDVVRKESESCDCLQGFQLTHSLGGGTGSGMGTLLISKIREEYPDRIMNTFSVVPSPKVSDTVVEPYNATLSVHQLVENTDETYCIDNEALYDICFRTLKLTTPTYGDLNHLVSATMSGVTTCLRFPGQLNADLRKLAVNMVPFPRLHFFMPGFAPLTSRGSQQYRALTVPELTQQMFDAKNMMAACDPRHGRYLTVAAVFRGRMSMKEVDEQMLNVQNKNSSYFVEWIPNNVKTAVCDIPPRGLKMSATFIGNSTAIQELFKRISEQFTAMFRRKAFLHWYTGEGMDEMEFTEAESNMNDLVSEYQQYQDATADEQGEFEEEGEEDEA

Structure (SMILES) | pIC50 [1] | pIC50 (HT-29 [2]) | pIC50 (MCF7 [3]) | pIC50 (HeLa) | pIC50 (A549) | other results
O=c1[nH]c(CSC(=S)NCc2ccc(C(F)(F)F)nc2)nc2ccccc12 | 4.78 | 4.78 | 4.72 | 4.55 | 4.89 | –
O=c1[nH]c(CSC(=S)NCc2ccccc2F)nc2ccccc12 | 4.69 | 4.78 | 4.69 | 4.88 | 4.67 | –
O=c1[nH]c(CSC(=S)NCc2ccc([N+](=O)[O-])cc2)nc2ccccc12 | 4.79 | 4.76 | 4.71 | 4.55 | 4.94 | –
O=c1[nH]c(CSC(=S)NCc2cccnc2)nc2ccccc12 | 4.95 | 4.85 | 4.69 | 4.96 | 4.83 | –
O=c1[nH]c(CSC(=S)NCc2ccc(F)cc2F)nc2ccccc12 | 4.65 | 4.81 | 4.69 | 4.70 | 4.51 | –
O=c1[nH]c(CSC(=S)NCc2ccco2)nc2ccccc12 | 4.61 | 4.47 | < 4.30 | 4.51 | 4.37 | –
Cc1ccc(CNC(=S)SCc2nc3ccccc3c(=O)[nH]2)cc1 | 4.64 | 4.79 | 4.67 | 4.68 | 4.49 | –
COC(=O)Nc1nc2cc(C(=O)c3cccs3)ccc2[nH]1 [NOCODAZOLE] | – | – | – | – | – | Activity_index (HT-29 [4]): 64.81; Activity_index (HT-29 [5]): 25.61; Activity_index (HT-29 [6]): 11.4; Activity_index (HT-29 [7]): 5.22
CC[C@@]1(O)C(=O)OCc2c1cc1n(c2=O)Cc2cc3ccccc3nc2-1 [CAMPTOTHECIN] | – | – | – | – | – | Activity_index (HT-29 [5]): 0.33; Activity (HT-29 [8]): Active; Activity_index (HT-29 [6]): 1.11; Activity (HT-29 [9]): Active; Activity_index (HT-29 [7]): 1.55
O=c1[nH]c(CSC(=S)NCc2ccc(Br)cc2)nc2ccccc12 | 4.34 | 4.49 | 4.41 | 4.64 | 4.74 | –
COc1ccc(CNC(=S)SCc2nc3ccccc3c(=O)[nH]2)cc1 | 4.64 | 5.26 | 4.96 | 4.91 | 5.14 | Activity (Tubulin (Sus scrofa) [10]): inactive; Activity (HT-29 [11]): 55.31%; Activity_index (HT-29 [4]): 37.85; Activity_index (HT-29 [5]): 10.15; Activity (HT-29 [12]): 28.25%; Activity_index (HT-29 [6]): 7.75; Activity (HT-29 [13]): Active; Activity_index (HT-29 [7]): 4.66; Activity (HT-29 [14]): inactive; Activity (HT-29 [15]): inactive; Activity (Tubulin (Sus scrofa) [16]): Active; Activity (HT-29 [17]): 16.45%
O=c1[nH]c(CSC(=S)NCc2ccncc2)nc2ccccc12 | 5.18 | 4.80 | 4.79 | 4.90 | 5.21 | –
O=c1[nH]c(CSC(=S)NCc2ccc(Cl)cc2Cl)nc2ccccc12 | 4.53 | 4.94 | < 4.30 | 4.54 | 4.89 | –
COc1cc(CNC(=S)SCc2nc3ccccc3c(=O)[nH]2)cc(OC)c1OC | 4.76 | 5.15 | 5.05 | 4.64 | 4.98 | –
CC(=O)O[C@H]1C(=O)[C@@]2(C)[C@H]([C@H](OC(=O)c3ccccc3)[C@]3(O)C[C@H](OC(=O)[C@H](O)[C@@H](NC(=O)c4ccccc4)c4ccccc4)C(C)=C1C3(C)C)[C@]1(OC(C)=O)CO[C@@H]1C[C@@H]2O [PACLITAXEL] | – | – | – | – | – | Activity (HT-29 [18]): 1.7%; Activity (HT-29 [19]): 17.6%; Activity (HT-29 [13]): Active; Activity (HT-29 [20]): 80.71%
O=c1[nH]c(CSC(=S)NCc2ccc(F)cc2)nc2ccccc12 | 4.70 | 4.73 | 4.76 | 4.67 | 4.97 | –
O=c1[nH]cc(F)c(=O)[nH]1 [FLUOROURACIL] | – | – | – | – | – | Activity (HT-29 [11]): 3.48%; Activity_index (HT-29 [4]): 0.23; Activity_index (HT-29 [5]): 0.29; Activity (HT-29 [12]): 91.11%; Activity_index (HT-29 [6]): 2.09; Activity_index (HT-29 [7]): 2.28; Activity (HT-29 [17]): 5.42%
O=c1c2cc(Cl)ccc2nc(/C=C/c2ccccc2)n1-c1ncccn1 | – | – | – | – | – | pIC50 (CA46): 6.00; pIC50 (MCF7 [21]): 6.47
COc1ccc(CNC(=S)SCc2nc3ccccc3c(=O)[nH]2)c(OC)c1 | 4.59 | 5.00 | 4.87 | 4.80 | 4.98 | –
O=c1[nH]c(CSC(=S)NCc2ccccn2)nc2ccccc12 | < 4.30 | < 4.30 | < 4.30 | < 4.30 | < 4.30 | –
O=c1[nH]c(CSC(=S)NCc2ccccc2)nc2ccccc12 | 4.74 | 4.84 | 4.50 | 4.97 | 4.62 | –
O=c1[nH]c(CSC(=S)NCc2ccc3c(c2)OCO3)nc2ccccc12 | 4.47 | 4.72 | 4.66 | 4.69 | 4.35 | –
O=c1[nH]c(CSC(=S)NCc2ccc(Cl)cc2)nc2ccccc12 | < 4.30 | < 4.30 | < 4.30 | < 4.30 | < 4.30 | –
COc1ccccc1CNC(=S)SCc1nc2ccccc2c(=O)[nH]1 | 4.51 | 4.91 | 4.83 | 4.78 | 4.92 | –
O=c1[nH]c(CSC(=S)NCc2cccs2)nc2ccccc12 | 4.79 | 4.79 | 4.62 | 4.58 | 4.59 | –
